In ChEMBL document CHEMBL3352617, “Discovery of 9-(1-phenoxyethyl)-2-morpholino-4-oxo-pyrido[1,2-a]pyrimidine-7-carboxamides as oral PI3Kβ inhibitors, useful as antiplatelet agents” (Bioorg Med Chem Lett, 2014):
pIC50: −log10 of the molar value. One block for each compound: values may come before it.

Assays:
Hepatocyte = assay: Intrinsic clearance in human hepatocytes at 2 uM by LCMS analysis; assay type: ADME, cell-based
Summary of the method: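 Test compound incubated with human hepatocytes. Intrinsic clearance and half-life derived from compound disappearance.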

[1] = Apparent permeability across apical to basolateral side of human Caco2 cells at 10 uM at pH 6.5 by LC-tandem MS analysis; assay type: ADME, cell-based; conditions: Caco-2, pH 6.5
Summary of the method: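 Caco-2 monolayers, apical-to-basolateral transport at pH 6.5. Result given as apparent permeability (Papp).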

[2] = Lipophilicity, log D of the compound at pH 7.4 by HPLC method; assay type: physicochemical; conditions: buffer
Summary of the method: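 LogD measured experimentally at pH 7.4 by an HPLC method.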

[3] = molecular target: Phosphatidylinositol 4,5-bisphosphate 3-kinase catalytic subunit alpha isoform (Homo sapiens, UniProt P42336); assay: Inhibition of human recombinant PI3Kalpha assessed as PIP3 production by AlphaScreen assay
Phosphatidylinositol 4,5-bisphosphate 3-kinase catalytic subunit alpha isoform, sequence (P42336 whole entry, canonical isoform): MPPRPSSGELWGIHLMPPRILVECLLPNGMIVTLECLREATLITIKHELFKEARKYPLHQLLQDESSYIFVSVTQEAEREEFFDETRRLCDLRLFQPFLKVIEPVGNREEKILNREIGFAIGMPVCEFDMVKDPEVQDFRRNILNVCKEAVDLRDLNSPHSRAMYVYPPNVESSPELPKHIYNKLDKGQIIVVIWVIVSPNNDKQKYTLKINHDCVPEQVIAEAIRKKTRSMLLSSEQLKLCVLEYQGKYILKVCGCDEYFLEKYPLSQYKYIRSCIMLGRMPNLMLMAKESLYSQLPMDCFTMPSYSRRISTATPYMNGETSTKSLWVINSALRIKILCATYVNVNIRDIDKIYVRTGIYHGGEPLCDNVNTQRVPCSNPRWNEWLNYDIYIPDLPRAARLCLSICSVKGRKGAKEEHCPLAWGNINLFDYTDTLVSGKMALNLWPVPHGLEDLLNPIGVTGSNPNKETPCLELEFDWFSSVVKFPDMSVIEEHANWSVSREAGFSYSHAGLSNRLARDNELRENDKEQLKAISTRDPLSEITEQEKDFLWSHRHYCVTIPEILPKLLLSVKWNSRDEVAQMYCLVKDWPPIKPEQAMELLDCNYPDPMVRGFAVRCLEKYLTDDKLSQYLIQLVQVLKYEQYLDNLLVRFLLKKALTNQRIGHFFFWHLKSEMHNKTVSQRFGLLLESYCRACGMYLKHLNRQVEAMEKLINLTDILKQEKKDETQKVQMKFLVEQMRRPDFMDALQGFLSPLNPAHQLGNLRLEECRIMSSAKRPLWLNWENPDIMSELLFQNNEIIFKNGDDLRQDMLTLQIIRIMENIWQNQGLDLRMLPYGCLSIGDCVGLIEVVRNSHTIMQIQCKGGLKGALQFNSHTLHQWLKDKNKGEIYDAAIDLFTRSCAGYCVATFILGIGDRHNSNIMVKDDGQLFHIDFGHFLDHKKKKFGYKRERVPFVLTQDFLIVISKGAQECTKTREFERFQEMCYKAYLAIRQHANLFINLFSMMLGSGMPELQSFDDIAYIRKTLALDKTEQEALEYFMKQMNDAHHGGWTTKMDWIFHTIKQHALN

[4] = molecular target: Phosphatidylinositol 4,5-bisphosphate 3-kinase catalytic subunit beta isoform (Homo sapiens, UniProt P42338); assay: Inhibition of human recombinant PI3Kbeta assessed as PIP3 production by AlphaScreen assay
Phosphatidylinositol 4,5-bisphosphate 3-kinase catalytic subunit beta isoform, sequence (P42338 whole entry, canonical isoform): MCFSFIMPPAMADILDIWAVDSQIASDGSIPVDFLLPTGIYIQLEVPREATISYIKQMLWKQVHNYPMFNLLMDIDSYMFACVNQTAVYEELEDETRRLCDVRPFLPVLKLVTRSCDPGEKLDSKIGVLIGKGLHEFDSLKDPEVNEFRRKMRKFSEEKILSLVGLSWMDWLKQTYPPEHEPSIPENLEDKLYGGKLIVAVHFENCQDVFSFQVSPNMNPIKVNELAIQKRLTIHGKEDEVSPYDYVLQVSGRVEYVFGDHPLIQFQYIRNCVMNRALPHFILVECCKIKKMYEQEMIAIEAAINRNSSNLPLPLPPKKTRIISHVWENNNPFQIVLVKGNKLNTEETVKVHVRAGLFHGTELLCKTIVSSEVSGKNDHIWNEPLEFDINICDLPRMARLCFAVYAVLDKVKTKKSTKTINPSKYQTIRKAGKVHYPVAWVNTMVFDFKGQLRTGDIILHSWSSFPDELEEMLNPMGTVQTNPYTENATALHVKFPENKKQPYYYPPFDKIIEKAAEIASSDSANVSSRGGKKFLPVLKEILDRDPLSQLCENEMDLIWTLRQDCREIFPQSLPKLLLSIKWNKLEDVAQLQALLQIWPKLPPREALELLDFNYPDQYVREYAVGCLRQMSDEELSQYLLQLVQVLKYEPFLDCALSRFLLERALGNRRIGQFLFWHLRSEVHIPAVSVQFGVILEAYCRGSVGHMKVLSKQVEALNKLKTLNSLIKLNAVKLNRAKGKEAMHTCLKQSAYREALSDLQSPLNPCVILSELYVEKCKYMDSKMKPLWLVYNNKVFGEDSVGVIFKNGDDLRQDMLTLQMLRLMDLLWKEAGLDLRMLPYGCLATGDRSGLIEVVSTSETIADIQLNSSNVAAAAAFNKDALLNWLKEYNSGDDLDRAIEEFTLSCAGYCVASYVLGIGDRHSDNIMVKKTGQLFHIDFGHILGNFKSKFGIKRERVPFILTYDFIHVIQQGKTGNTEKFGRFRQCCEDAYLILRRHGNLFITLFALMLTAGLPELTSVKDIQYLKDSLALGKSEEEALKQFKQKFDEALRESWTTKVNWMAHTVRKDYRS

[5] = Antiplatelet activity against human platelet assessed as inhibition of collagen-induced platelet rich plasma aggregation by light transmission aggregometry; assay type: functional, cell-free
Summary of the method: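 Human platelet rich plasma stimulated with collagen. Aggregation read by light transmission aggregometry in an in-house 96-well plate format.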

Intrinsic clearance (CLint) (Hepatocyte): < 4 µL/min | Papp A→B at 10 µM [1]: < 0.05 ×10⁻⁶ cm/s | logD [2]: 0.3
Compound: Cc1cc(C(C)Nc2ccccc2S(=O)(=O)O)c2nc(N3CCOCC3)cc(=O)n2c1 (racemic)

logD [2]: 2.8 | pIC50 [5]: 5.30
Compound: Cc1cccc(OC(C)c2cc(C(=O)N(C)CCO)cn3c(=O)cc(N4CCOCC4)nc23)c1 (racemic)

Intrinsic clearance (CLint) (Hepatocyte): 20 µL/min | pIC50 [3]: 5.24 | Papp A→B at 10 µM [1]: 66 ×10⁻⁶ cm/s
Compound: Cc1cc(C(C)Nc2ccccc2)c2nc(N3CCOCC3)cc(=O)n2c1 (racemic)

Intrinsic clearance (CLint) (Hepatocyte): < 4 µL/min | logD [2]: 1.7
Compound: CC(Nc1ccccc1)c1cc(C(=O)NCCN(C)C)cn2c(=O)cc(N3CCOCC3)nc12 (racemic)

Intrinsic clearance (CLint) (Hepatocyte): < 4 µL/min | logD [2]: 1.5
Compound: CC(Nc1ccccc1)c1cc(C(=O)NCCN2CCNCC2)cn2c(=O)cc(N3CCOCC3)nc12 (racemic)

Intrinsic clearance (CLint) (Hepatocyte): 4.3 µL/min | Papp A→B at 10 µM [1]: 35.4 ×10⁻⁶ cm/s | logD [2]: 2.7
Compound: CC(Nc1ccccc1)c1cc(C(=O)N(C)C)cn2c(=O)cc(N3CCOCC3)nc12 (racemic)

logD [2]: 2.3 | pIC50 [5]: 6.40
Compound: CC(Oc1ccccc1)c1cc(C(=O)N(C)CCO)cn2c(=O)cc(N3CCOCC3)nc12 (racemic)

logD [2]: 1.9 | pIC50 [5]: 5.02
Compound: COc1ccccc1OC(C)c1cc(C(=O)N(C)CCO)cn2c(=O)cc(N3CCOCC3)nc12 (racemic)

logD [2]: 2.9 | pIC50 [5]: 5.60
Compound: Cc1cc(OC(C)c2cc(C(=O)N(C)CCO)cn3c(=O)cc(N4CCOCC4)nc23)ccc1F (racemic)

Continued, compound first:

Compound: CC(Nc1ccccc1)c1cc(C(=O)N2CCOCC2)cn2c(=O)cc(N3CCOCC3)nc12 (racemic)
Intrinsic clearance (CLint) (Hepatocyte): < 4 µL/min | Papp A→B at 10 µM [1]: 26.9 ×10⁻⁶ cm/s | logD [2]: 2.7

Compound: Cc1cc([C@@H](C)Nc2ccccc2C(=O)NS(C)(=O)=O)c2nc(N3CCOCC3)cc(=O)n2c1
Intrinsic clearance (CLint) (Hepatocyte): 15 µL/min | pIC50 [3]: 6.80 | Papp A→B at 10 µM [1]: 0.11 ×10⁻⁶ cm/s | logD [2]: 0.9 | pIC50 [4]: 7.92

Compound: Cc1cc(C(C)Nc2ccccc2-c2nnn[nH]2)c2nc(N3CCOCC3)cc(=O)n2c1 (racemic)
Intrinsic clearance (CLint) (Hepatocyte): 18.1 µL/min | Papp A→B at 10 µM [1]: 0.08 ×10⁻⁶ cm/s | logD [2]: 0.8

Compound: Cc1cc(C(C)Nc2cc(Cl)ccc2C(=O)O)c2nc(N3CCOCC3)cc(=O)n2c1 (racemic)
Intrinsic clearance (CLint) (Hepatocyte): 11.9 µL/min | Papp A→B at 10 µM [1]: 15 ×10⁻⁶ cm/s | logD [2]: 1.2

Compound: Cc1ccccc1OC(C)c1cc(C(=O)N(C)CCO)cn2c(=O)cc(N3CCOCC3)nc12 (racemic)
logD [2]: 3 | pIC50 [5]: 6.15

Compound: CC(Nc1ccccc1)c1cc(C(=O)N(C)CC(=O)O)cn2c(=O)cc(N3CCOCC3)nc12 (racemic)
Intrinsic clearance (CLint) (Hepatocyte): < 4 µL/min | Papp A→B at 10 µM [1]: 1 ×10⁻⁶ cm/s | logD [2]: 0.6

Compound: CC(Oc1cccc(C#N)c1)c1cc(C(=O)N(C)CCO)cn2c(=O)cc(N3CCOCC3)nc12 (racemic)
logD [2]: 2 | pIC50 [5]: 5.82

Compound: COc1cccc(OC(C)c2cc(C(=O)N(C)CCO)cn3c(=O)cc(N4CCOCC4)nc23)c1 (racemic)
logD [2]: 2.3 | pIC50 [5]: 5.72

Compound: CC(Nc1ccccc1)c1cc(C(=O)N(C)CCO)cn2c(=O)cc(N3CCOCC3)nc12 (racemic)
Intrinsic clearance (CLint) (Hepatocyte): < 4 µL/min | Papp A→B at 10 µM [1]: 4.3 ×10⁻⁶ cm/s | logD [2]: 2

Compound: CC(Nc1ccccc1)c1cc(C(=O)O)cn2c(=O)cc(N3CCOCC3)nc12 (racemic)
Intrinsic clearance (CLint) (Hepatocyte): < 4 µL/min | Papp A→B at 10 µM [1]: 0.04 ×10⁻⁶ cm/s | logD [2]: 0.6

Compound: CC(Oc1ccccc1F)c1cc(C(=O)N(C)CCO)cn2c(=O)cc(N3CCOCC3)nc12 (racemic)
logD [2]: 2.3 | pIC50 [5]: 5.68

Compound: Cc1c(F)cccc1OC(C)c1cc(C(=O)N(C)CCO)cn2c(=O)cc(N3CCOCC3)nc12 (racemic)
logD [2]: 3.3 | pIC50 [5]: 6.15

Compound: Cc1cc([C@@H](C)Nc2ccccc2C(=O)NO)c2nc(N3CCOCC3)cc(=O)n2c1
Intrinsic clearance (CLint) (Hepatocyte): 30.2 µL/min | pIC50 [3]: 5.54 | Papp A→B at 10 µM [1]: 52 ×10⁻⁶ cm/s | logD [2]: 1.5 | pIC50 [4]: 7.08

Compound: Cc1cc(C(C)Nc2cccc(C(=O)O)c2)c2nc(N3CCOCC3)cc(=O)n2c1 (racemic)
Intrinsic clearance (CLint) (Hepatocyte): < 4 µL/min | Papp A→B at 10 µM [1]: 0.9 ×10⁻⁶ cm/s | logD [2]: 0.3
